# Results as given in ChEMBL document CHEMBL3286129, “Optimization of peptidomimetic boronates bearing a P3 bicyclic scaffold as proteasome inhibitors” (Eur J Med Chem, 2014).
# Active and inactive are the calls of the source. The rule behind the calls is not given here.
# How the values were obtained:
# [1] = test system: NCI-H322M; test: Growth inhibition of human NCI-H322M cells; format: functional
# [2] = test system: COLO 205; test: Growth inhibition of human COLO205 cells; format: functional
# [3] = test system: KM12; test: Growth inhibition of human KM12 cells; format: functional
# [4] = test system: SF-268; test: Growth inhibition of human SF268 cells; format: functional
# [5] = Growth inhibition of human SF295 cells; format: functional; conditions: SF-295
# [6] = test system: U-251; test: Growth inhibition of human U251 cells; format: functional
# [7] = test system: M14; test: Growth inhibition of human M14 cells; format: functional
# [8] = test system: SK-MEL-2; test: Growth inhibition of human SK-MEL-2 cells; format: functional
# [9] = Growth inhibition of human UACC257 cells; format: functional
# [10] = Growth inhibition of human UACC62 cells; format: functional; conditions: UACC-62
# [11] = Growth inhibition of human OVCAR3 cells; format: functional; conditions: OVCAR-3
# [12] = Growth inhibition of human OVCAR5 cells; format: functional; conditions: OVCAR-5
# [13] = Growth inhibition of human OVCAR8 cells; format: functional
# [14] = Growth inhibition of human NCI-ADR-RES cells; format: functional
# [15] = test system: 786-0; test: Growth inhibition of human 786-0 cells; format: functional
# [16] = test system: A498; test: Growth inhibition of human A498 cells; format: functional
# [17] = Growth inhibition of human RXF393 cells; format: functional
# [18] = test system: SN12C; test: Growth inhibition of human SN12C cells; format: functional
# [19] = test system: PC-3; test: Growth inhibition of human PC3 cells; format: functional
# [20] = test system: DU-145; test: Growth inhibition of human DU145 cells; format: functional
# [21] = Growth inhibition of human Hs 578T cells; format: functional
# [22] = biological target: T1, Proteasome Macropain subunit MB1 (Homo sapiens) (UniProt P28074); test: Inhibition of chymotrypsin-like activity of 20S proteasome in human erythrocytes using Suc-Leu-Leu-Val-Tyr-AMC as substrate at 20 uM by fluorescence assay relative to control
# T1 sequence (whole entry): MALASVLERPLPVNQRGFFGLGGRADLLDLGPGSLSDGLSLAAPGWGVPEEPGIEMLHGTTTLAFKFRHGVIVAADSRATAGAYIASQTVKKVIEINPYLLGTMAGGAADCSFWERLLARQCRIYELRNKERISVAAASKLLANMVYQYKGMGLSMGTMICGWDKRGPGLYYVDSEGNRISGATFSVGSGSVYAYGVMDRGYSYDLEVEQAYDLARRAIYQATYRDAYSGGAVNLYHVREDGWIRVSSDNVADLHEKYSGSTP
# In short: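 Single inhibitor concentration, equivalent DMSO as negative control. AMC fluorescence read at ex 380/em 460 nm; percent inhibition of ChT-L activity.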
# [23] = biological target: T2, Proteasome Macropain subunit MB1 (Homo sapiens, UniProt P28074); test: Inhibition of chymotrypsin-like activity of 20S proteasome in human erythrocytes using Suc-Leu-Leu-Val-Tyr-AMC as substrate by fluorescence assay; conditions: read-out: Ki
# T2 sequence (P28074 whole entry): T1 sequence (whole entry)
# [24] = biological target: Proteasome Macropain subunit (Homo sapiens) (UniProt P49721); test: Inhibition of trypsin-like activity of 20S proteasome in human erythrocytes using Boc-Leu-Arg-Arg-AMC as substrate by fluorescence assay; format: cell-based
# Chain of Proteasome Macropain subunit (Homo sapiens) (P49721 whole entry): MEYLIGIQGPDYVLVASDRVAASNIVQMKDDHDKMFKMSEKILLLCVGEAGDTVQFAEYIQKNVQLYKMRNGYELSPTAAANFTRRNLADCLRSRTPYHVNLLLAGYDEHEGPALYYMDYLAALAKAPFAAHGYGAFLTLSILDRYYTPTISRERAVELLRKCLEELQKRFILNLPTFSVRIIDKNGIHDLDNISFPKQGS
# In short: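 Human 20S proteasome 0.0025 mg/mL at 30 °C in 50 mM Tris pH 7.4, 50 mM NaCl, 0.5 mM EDTA, 0.03% SDS, 7.5% DMSO. Varied inhibitor concentrations; AMC release monitored continuously for 10 min, ex 380/em 460 nm. Ki derived from progress-curve IC50 fit.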
# [25] = biological target: Chymotrypsinogen A (Bos taurus, UniProt P00766); test: Inhibition of bovine pancreatic alpha-chymotrypsin using Suc-Leu-Leu-Val-Tyr-AMC as substrate by fluorescence assay
# In short: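 Enzyme incubated at 20 °C in 50 mM Tris pH 8.0, 100 mM NaCl, 5 mM EDTA, 7.5% DMSO with varied inhibitor concentrations. Substrate hydrolysis followed for 10 min. Ki from progress curves; mean of three determinations.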
# [26] = Cytotoxicity against human leukemia cells assessed as cell growth at 10 uM relative to control; format: functional; conditions: read-out: Activity
# In short: (§1)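 Single-concentration screen against a panel of human cancer cell lines. Each value is the mean percent growth across the cell lines of that tumour subpanel.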
# [27] = Cytotoxicity against human NSCLC cells assessed as cell growth at 10 uM relative to control; format: functional; conditions: read-out: Activity; in short: as §1
# [28] = Cytotoxicity against human ovarian cancer cells assessed as cell growth at 10 uM relative to control; format: functional; conditions: Cancer cell lines, read-out: Activity; in short: as §1
# [29] = Cytotoxicity against human renal cancer cells assessed as cell growth at 10 uM relative to control; format: functional; conditions: Cancer cell lines, read-out: Activity; in short: as §1
# [30] = Cytotoxicity against human prostate cancer cells assessed as cell growth at 10 uM relative to control; format: functional; conditions: Cancer cell lines, read-out: Activity; in short: as §1
# [31] = Cytotoxicity against human breast cancer cells assessed as cell growth at 10 uM relative to control; format: functional; conditions: Cancer cell lines, read-out: Activity; in short: as §1
# [32] = test system: CCRF-CEM; test: Growth inhibition of human CCRF-CEM cells; format: functional
# [33] = test system: RPMI-8226; test: Growth inhibition of human RPMI8226 cells; format: functional
# [34] = test system: HOP-62; test: Growth inhibition of human HOP62 cells; format: functional
# [35] = Growth inhibition of human HOP92 cells; format: functional
# [36] = read-out: LC50 (the source's name)
compound,measurement,setting,value
CC(C)C[C@H](NC(=O)CCn1ccc2ncccc2c1=O)B(O)O,GI50,[1],> 100 µM
same,TGI,[1],> 100 µM
same,CC50,[1]; [36],> 100 µM
same,GI50,[2],10 µM
same,TGI,[2],> 100 µM
same,CC50,[2]; [36],> 100 µM
same,GI50,[3],17 µM
same,LC50,[3],> 100 µM
same,TGI,[3],49.6 µM
same,GI50,[4],14.7 µM
same,LC50,[4],> 100 µM
same,TGI,[4],> 100 µM
same,GI50,[5],8.92 µM
same,LC50,[5],> 100 µM
same,TGI,[5],36 µM
same,GI50,[6],33 µM
same,TGI,[6],> 100 µM
same,CC50,[6]; [36],> 100 µM
same,GI50,[7],4.11 µM
same,LC50 (concentration killing 50% of cells),[7],97.9 µM
same,TGI,[7],22.3 µM
same,GI50,[8],18.3 µM
same,LC50,[8],> 100 µM
same,TGI,[8],> 100 µM
same,GI50,[9]; UACC-257,10.1 µM
same,TGI,[9]; UACC-257,47 µM
same,CC50,"[9]; UACC-257, read-out: LC50 (the source's name)",> 100 µM
same,GI50,[10],5.55 µM
same,LC50 (concentration killing 50% of cells),[10],> 100 µM
same,TGI,[10],48.8 µM
same,GI50,[11],4.65 µM
same,LC50 (concentration killing 50% of cells),[11],> 100 µM
same,TGI,[11],31.9 µM
same,GI50,[12],17.1 µM
same,LC50,[12],> 100 µM
same,TGI,[12],> 100 µM
same,GI50,[13]; OVCAR-8,37.5 µM
same,TGI,[13]; OVCAR-8,> 100 µM
same,CC50,"[13]; OVCAR-8, read-out: LC50 (the source's name)",> 100 µM
same,GI50,[14],> 100 µM
same,LC50,[14],> 100 µM
same,TGI,[14],> 100 µM
same,GI50,[15],7.94 µM
same,TGI,[15],> 100 µM
same,CC50,[15]; [36],> 100 µM
same,GI50,[16],3.07 µM
same,LC50,[16],> 100 µM
same,TGI,[16],24.3 µM
same,GI50,[17]; RXF 393,3.29 µM
same,TGI,[17]; RXF 393,14.3 µM
same,CC50,"[17]; RXF 393, read-out: LC50 (the source's name)",54.2 µM
same,GI50,[18],18 µM
same,TGI,[18],> 100 µM
same,CC50,[18]; [36],> 100 µM
same,GI50,[19],41.4 µM
same,TGI,[19],> 100 µM
same,CC50,[19]; [36],> 100 µM
same,GI50,[20],32.7 µM
same,TGI,[20],> 100 µM
same,CC50,[20]; [36],> 100 µM
same,GI50,[21],15.6 µM
same,TGI,[21],> 100 µM
same,CC50,[21]; [36],> 100 µM
same,inhibition,[22],> 40%
same,Ki,[23],0.057 µM
same,inhibition,[24],inactive
same,Ki,[25],Not Active
same,growth at 10 µM,[26],34.8%
same,growth at 10 µM,[27],80.3%
same,growth at 10 µM,[28],84.2%
same,growth at 10 µM,[29],76.1%
same,growth at 10 µM,[30],98.5%
same,growth at 10 µM,[31],68%
same,GI50,[32],2.35 µM
same,TGI,[32],> 100 µM
same,CC50,[32]; [36],> 100 µM
same,GI50,[33],3.22 µM
same,TGI,[33],> 100 µM
same,CC50,[33]; [36],> 100 µM
same,GI50,[34],29.8 µM
same,TGI,[34],> 100 µM
same,CC50,[34]; [36],> 100 µM
same,GI50,[35]; HOP-92,16.8 µM
same,TGI,[35]; HOP-92,71.3 µM
same,CC50,"[35]; HOP-92, read-out: LC50 (the source's name)",> 100 µM
